Marks after values point to notes of the source that are not given here.
Tests used:
[1] = Tirzepatide pharmacokinetics; format: in vivo, human
[2] = system: patients with type 2 diabetes; assay: Hypersensitivity reactions by TE ADA status; format: in vivo, human
Method in brief: (§1)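 Hypersensitivity or injection site reactions during the planned treatment period were tabulated by dose group. Patients were split by treatment-emergent ADA status (TE ADA+ vs TE ADA–). Analysis was descriptive and non-randomized.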

[3] = molecular target: T1, GIPR (Homo sapiens, UniProt P48546); assay: Cell-based assay for NAb against TZP activity on GIPR; format: in vivo; settings: N = 5025
T1 sequence (P48546 22-466): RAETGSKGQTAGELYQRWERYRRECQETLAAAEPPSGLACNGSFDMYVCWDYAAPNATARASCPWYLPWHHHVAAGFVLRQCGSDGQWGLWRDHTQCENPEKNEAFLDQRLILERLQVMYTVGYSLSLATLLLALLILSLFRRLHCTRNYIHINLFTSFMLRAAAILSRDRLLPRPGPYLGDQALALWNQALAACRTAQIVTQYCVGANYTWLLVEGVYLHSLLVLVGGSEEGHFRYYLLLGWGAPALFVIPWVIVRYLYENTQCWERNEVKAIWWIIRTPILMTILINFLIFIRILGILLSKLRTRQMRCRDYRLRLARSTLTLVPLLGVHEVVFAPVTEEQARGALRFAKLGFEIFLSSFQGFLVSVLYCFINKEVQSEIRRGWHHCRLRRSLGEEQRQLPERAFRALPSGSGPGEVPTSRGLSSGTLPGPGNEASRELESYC

[4] = molecular target: GLP-1R (Homo sapiens, UniProt P43220); assay: Cell-based assay for NAb against TZP activity on GLP-1R; format: in vivo; settings: N = 5025
Chain of GLP-1R (P43220 24-463): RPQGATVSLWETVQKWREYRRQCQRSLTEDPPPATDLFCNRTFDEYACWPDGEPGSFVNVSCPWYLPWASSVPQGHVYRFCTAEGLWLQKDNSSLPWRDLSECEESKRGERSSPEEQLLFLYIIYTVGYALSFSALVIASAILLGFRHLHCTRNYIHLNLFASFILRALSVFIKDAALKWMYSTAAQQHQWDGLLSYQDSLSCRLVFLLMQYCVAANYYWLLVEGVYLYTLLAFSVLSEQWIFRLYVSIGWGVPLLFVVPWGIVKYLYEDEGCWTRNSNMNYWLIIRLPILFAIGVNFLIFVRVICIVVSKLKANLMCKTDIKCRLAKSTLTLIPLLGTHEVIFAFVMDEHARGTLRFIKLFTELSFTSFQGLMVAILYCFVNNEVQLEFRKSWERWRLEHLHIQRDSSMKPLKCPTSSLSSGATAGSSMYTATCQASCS

[5] = system: patients with type 2 diabetes; assay: Injection site reactions by TE ADA status; format: in vivo, human
Method in brief: as §1

[6] = system: native GLP-1 (nGLP-1); assay: Cross-reactive ADA binding to nGLP-1; format: in vivo, human; settings: N = 5025
[7] = system: patients with type 2 diabetes; assay: Antidrug antibody; format: in vivo, human
[8] = molecular target: T2, native GIP (nGIP) (Homo sapiens, UniProt P09681); assay: Cross-reactive ADA binding to nGIP; format: in vivo; settings: N = 5025
T2 sequence (P09681 52-93 limits assumed): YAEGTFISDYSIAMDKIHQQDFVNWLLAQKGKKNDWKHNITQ

[9] = TZP 5 mg, TE ADA status not evaluable
[10] = TZP 10 mg, TE ADA status not evaluable
[11] = TZP all doses, TE ADA status not evaluable

## CC[C@H](C)[C@H](NC(=O)[C@H](CC(C)C)NC(=O)[C@H](Cc1c[nH]c2ccccc12)NC(=O)[C@H](CCC(N)=O)NC(=O)[C@@H](NC(=O)[C@H](Cc1ccccc1)NC(=O)[C@H](C)NC(=O)[C@H](CCCCNC(=O)COCCOCCNC(=O)COCCOCCNC(=O)CC[C@H](NC(=O)CCCCCCCCCCCCCCCCCCC(=O)O)C(=O)O)NC(=O)[C@H](CCC(N)=O)NC(=O)[C@H](C)NC(=O)[C@@H](NC(=O)[C@H](CCCCN)NC(=O)[C@H](CC(=O)O)NC(=O)[C@H](CC(C)C)NC(=O)C(C)(C)NC(=O)[C@@H](NC(=O)[C@H](CO)NC(=O)[C@H](Cc1ccc(O)cc1)NC(=O)[C@H](CC(=O)O)NC(=O)[C@H](CO)NC(=O)[C@@H](NC(=O)[C@H](Cc1ccccc1)NC(=O)[C@@H](NC(=O)CNC(=O)[C@H](CCC(=O)O)NC(=O)C(C)(C)NC(=O)[C@@H](N)Cc1ccc(O)cc1)[C@@H](C)O)[C@@H](C)O)[C@@H](C)CC)[C@@H](C)CC)C(C)C)C(=O)N[C@@H](C)C(=O)NCC(=O)NCC(=O)N1CCC[C@H]1C(=O)N[C@@H](CO)C(=O)N[C@@H](CO)C(=O)NCC(=O)N[C@@H](C)C(=O)N1CCC[C@H]1C(=O)N1CCC[C@H]1C(=O)N1CCC[C@H]1C(=O)N[C@@H](CO)C(N)=O [tirzepatide]
[1]; graphical comparison, ADA detected vs not detected and by titer
  Apparent clearance (CL/F): effect of ADA status or ADA titer: not affected
[1]; in vivo
  Relationship between NAb and TZP concentration: No relationship
[2]; TZP 5 mg, TE ADA+, n 815
  Hypersensitivity reactions, %: 3.93%
  Hypersensitivity reactions, m (number of patients with specified reaction): 32
[2]; TZP 5 mg, TE ADA–, n 855
  Hypersensitivity reactions, %: 3.04%
  Hypersensitivity reactions, m (number of patients with specified reaction): 26
[2]; TZP 10 mg, TE ADA+, n 858
  Hypersensitivity reactions, %: 3.61%
  Hypersensitivity reactions, m (number of patients with specified reaction): 31
[2]; TZP 10 mg, TE ADA–, n 812
  Hypersensitivity reactions, %: 3.2%
  Hypersensitivity reactions, m (number of patients with specified reaction): 26
[2]; TZP 15 mg, TE ADA+, n 897
  Hypersensitivity reactions, %: 4.79%
  Hypersensitivity reactions, m (number of patients with specified reaction): 43
[2]; TZP 15 mg, TE ADA–, n 788
  Hypersensitivity reactions, %: 2.66%
  Hypersensitivity reactions, m (number of patients with specified reaction): 21
[2]; TZP all doses, TE ADA+, n 2570
  Hypersensitivity reactions, %: 4.12%
  Hypersensitivity reactions, m (number of patients with specified reaction): 106
[2]; TZP all doses, TE ADA–, n 2455
  Hypersensitivity reactions, %: 2.97%
  Hypersensitivity reactions, m (number of patients with specified reaction): 73
[2]; TZP-treated patients
  Anaphylactic reactions: No anaphylactic reactions
[2]; in vivo
  Severity of hypersensitivity events in TE ADA+ patients: mostly mild to moderate
[3]; baseline
  NAb against TZP activity on GIP R: 2 (<0.1) n (%)
[3]; postbaseline
  NAb against TZP activity on GIP R: 94 (1.9) n (%)
[4]; baseline
  NAb against TZP activity on GLP-1 R: 2 (<0.1) n (%)
[4]; postbaseline
  NAb against TZP activity on GLP-1 R: 107 (2.1) n (%)
[5]; [9]
  Injection site reactions, %: 0.06%
  Injection site reactions, m (number of patients with specified reaction): 1
[5]; TZP 5 mg, TE ADA+, n 815
  Injection site reactions, %: 3.07%
  Injection site reactions, m (number of patients with specified reaction): 25
[5]; TZP 5 mg, TE ADA–, n 855
  Injection site reactions, %: 0.82%
  Injection site reactions, m (number of patients with specified reaction): 7
[5]; [10]
  Injection site reactions, %: 0.06%
  Injection site reactions, m (number of patients with specified reaction): 1
[5]; TZP 10 mg, TE ADA+, n 858
  Injection site reactions, %: 4.43%
  Injection site reactions, m (number of patients with specified reaction): 38
[5]; TZP 10 mg, TE ADA–, n 812
  Injection site reactions, %: 0.86%
  Injection site reactions, m (number of patients with specified reaction): 7
[5]; TZP 15 mg, TE ADA status not evaluable
  Injection site reactions, m (number of patients with specified reaction): 0
[5]; TZP 15 mg, TE ADA+, n 897
  Injection site reactions, %: 6.24%
  Injection site reactions, m (number of patients with specified reaction): 56
[5]; TZP 15 mg, TE ADA–, n 788
  Injection site reactions, %: 0.51%
  Injection site reactions, m (number of patients with specified reaction): 4
[5]; [11]
  Injection site reactions, %: 0.04%
  Injection site reactions, m (number of patients with specified reaction): 2
[5]; TZP all doses, TE ADA+, n 2570
  Injection site reactions, %: 4.63%
  Injection site reactions, m (number of patients with specified reaction): 119
[5]; TZP all doses, TE ADA–, n 2455
  Injection site reactions, %: 0.73%
  Injection site reactions, m (number of patients with specified reaction): 18
[5]; all events
  Severity of injection site reactions: nonserious and nonsevere
[5]; all were TE ADA+
  Patients who discontinued study drug because of injection site reactions: Four
[6]; baseline
  Cross-reactive binding ADA to nGLP-1: 34 (0.7) n (%)
[6]; postbaseline
  Cross-reactive binding ADA to nGLP-1: 716 (14.2) n (%)
[7]; SURPASS Japan-Combo, N 443
  Time to first TE ADA+ titer ≤4 wk: 1 (0.2) n (%)
  Time to first TE ADA+ titer ≤12 wk: 32 (7.2) n (%)
  Time to first TE ADA+ titer ≤40 wk: 209 (47.2) n (%)
  Time to first TE ADA+ titer ≤52 wk: 244 (55.1) n (%)
[7]; SURPASS Japan-Combo, N 443, flexibility of visit windows
  Time to first TE ADA+ titer ≤78 wk: 257 (58.0)^a n (%)
[7]; SURPASS Japan-Mono, N 476
  Time to first TE ADA+ titer ≤4 wk: 4 (0.8) n (%)
  Time to first TE ADA+ titer ≤12 wk: 51 (10.7) n (%)
  Time to first TE ADA+ titer ≤24 wk: 182 (38.2) n (%)
  Time to first TE ADA+ titer ≤40 wk: 278 (58.4) n (%)
  Time to first TE ADA+ titer ≤52 wk: 312 (65.5) n (%)
[7]; SURPASS Japan-Mono, N 476, flexibility of visit windows
  Time to first TE ADA+ titer ≤78 wk: 322 (67.6)^a n (%)
[7]; SURPASS-1, N 351
  Time to first TE ADA+ titer ≤4 wk: 0 n (%)
  Time to first TE ADA+ titer ≤12 wk: 16 (4.6) n (%)
  Time to first TE ADA+ titer ≤24 wk: 90 (25.6) n (%)
  Time to first TE ADA+ titer ≤40 wk: 155 (44.2) n (%)
[7]; SURPASS-1, N 351, flexibility of visit windows
  Time to first TE ADA+ titer ≤52 wk: 174 (49.6)^a n (%)
[7]; SURPASS-2, N 1393
  Time to first TE ADA+ titer ≤4 wk: 6 (0.4) n (%)
  Time to first TE ADA+ titer ≤12 wk: 91 (6.5) n (%)
  Time to first TE ADA+ titer ≤24 wk: 352 (25.3) n (%)
  Time to first TE ADA+ titer ≤40 wk: 639 (45.9) n (%)
[7]; SURPASS-2, N 1393, flexibility of visit windows
  Time to first TE ADA+ titer ≤52 wk: 704 (50.5)^a n (%)
[7]; SURPASS-3, N 1062
  Time to first TE ADA+ titer ≤4 wk: 12 (1.1) n (%)
  Time to first TE ADA+ titer ≤12 wk: 80 (7.5) n (%)
  Time to first TE ADA+ titer ≤24 wk: 266 (25.0) n (%)
  Time to first TE ADA+ titer ≤40 wk: 466 (43.9) n (%)
  Time to first TE ADA+ titer ≤52 wk: 518 (48.8) n (%)
[7]; SURPASS-3, N 1062, flexibility of visit windows
  Time to first TE ADA+ titer ≤78 wk: 536 (50.5)^a n (%)
[7]; SURPASS-4, N 956
  Time to first TE ADA+ titer ≤4 wk: 7 (0.7) n (%)
  Time to first TE ADA+ titer ≤12 wk: 62 (6.5) n (%)
  Time to first TE ADA+ titer ≤24 wk: 190 (19.9) n (%)
  Time to first TE ADA+ titer ≤40 wk: 300 (31.4) n (%)
  Time to first TE ADA+ titer ≤52 wk: 367 (38.4) n (%)
  Time to first TE ADA+ titer ≤78 wk: 389 (40.7) n (%)
  Time to first TE ADA+ titer ≤104 wk: 399 (41.7) n (%)
[7]; SURPASS-5, N 344
  Time to first TE ADA+ titer ≤4 wk: 3 (0.9) n (%)
  Time to first TE ADA+ titer ≤12 wk: 26 (7.6) n (%)
  Time to first TE ADA+ titer ≤24 wk: 89 (25.9) n (%)
  Time to first TE ADA+ titer ≤40 wk: 160 (46.5) n (%)
[7]; SURPASS-5, N 344, flexibility of visit windows
  Time to first TE ADA+ titer ≤52 wk: 178 (51.7)^a n (%)
[7]; baseline, 7 SURPASS phase 3 trials pooled, TE ADA-evaluable TZP-treated N = 5025
  Preexisting ADA: 353 (7.0) n (%)
[7]; postbaseline, 7 trials pooled, N = 5025
  TE ADA+: 2570 (51.1) n (%)
[8]; baseline
  Cross-reactive binding ADA to nGIP: 97 (1.9) n (%)
[8]; postbaseline
  Cross-reactive binding ADA to nGIP: 1705 (33.9) n (%)

From publication PMC10795913 (The Journal of Clinical Endocrinology and Metabolism, 2023)
